RGS4 inh – RGS4 inhibitors, primary screen, cell-based, HEK293 M3R inducible RGS4, calcium flux | Regulator of G-protein signaling 4 (Homo sapiens), P49798 | Fluo-4 calcium flux; hits give high values; triggered by carbachol at its EC20 | B-score at 10 µM | 0.45% of 310,000 active;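 active = B-score, a plate-corrected calcium signal, over three deviations above library mean, with baseline fluorescence within five deviations of library mean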;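 note: RGS4 expression induced by doxycycline in cells with stable M3 receptor; B-score is computed from the integrated fluorescence ratio over baseline after carbachol; higher B-score means a larger calcium signal and so more RGS4 inhibition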
Target sequence (P49798 whole entry, looked up): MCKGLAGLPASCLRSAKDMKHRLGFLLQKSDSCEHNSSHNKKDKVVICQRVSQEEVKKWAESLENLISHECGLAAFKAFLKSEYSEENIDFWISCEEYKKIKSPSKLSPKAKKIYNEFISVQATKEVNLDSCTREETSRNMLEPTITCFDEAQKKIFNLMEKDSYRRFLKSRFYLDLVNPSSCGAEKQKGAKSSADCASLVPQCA
MrgX1 agonist – agonists of human MrgX1 receptor, primary screen, HEK293 cells, Fluo-4 calcium flux; B-score at 10 µM; Mas-related G-protein coupled receptor member X1 (Homo sapiens), Q96LB2; AID 588627, 2011; 0.44% of 310,000 active; Fluo-4 calcium fluorescence, agonist mode; hits give high values;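 active = calcium response B-score plate-corrected fluorescence ratio at least 3 library SD, with starting fluorescence B-score inside 5 SD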
Target sequence (Q96LB2 whole entry, looked up): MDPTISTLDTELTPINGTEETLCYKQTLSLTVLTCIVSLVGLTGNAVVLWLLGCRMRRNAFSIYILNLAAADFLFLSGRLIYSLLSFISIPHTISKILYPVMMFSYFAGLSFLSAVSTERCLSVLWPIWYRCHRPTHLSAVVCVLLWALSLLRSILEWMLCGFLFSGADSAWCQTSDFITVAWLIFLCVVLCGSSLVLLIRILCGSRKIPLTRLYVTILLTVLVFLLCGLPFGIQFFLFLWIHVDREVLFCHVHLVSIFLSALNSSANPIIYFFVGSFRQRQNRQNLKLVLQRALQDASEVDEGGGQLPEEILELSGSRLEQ
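Material – MrgX1-expressing HEK293 cells · Input – 15,000 cells seeded per well · Dosing – compound as first of three additions · Times – overnight seeding, then 1 h dark dye loading · Measured by – kinetic Fluo-4 NW fluorescence of intracellular calcium · Read-out – B-scored fluorescence response ratio · Benchmarks – positive and negative control wells on each plate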
MrgX1 allo act – positive allosteric modulators of MrgX1, primary screen, HEK293 cells, Fluo-4 calcium flux | B-score at 10 µM | 0.63% of 310,000 active | FDSS; hits give high values | Mas-related G-protein coupled receptor member X1 (Homo sapiens), Q96LB2 | AID 588675, 2011;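 active = plate-corrected calcium response at least 3 library SD above typical, normal starting fluorescence, not activating the receptor alone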;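 note: compound read alongside a low EC10 to EC30 dose of BAM8-22 agonist; peak minus trough fluorescence over baseline measured at the second addition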
RGS4 act – RGS4 potentiators or activators, primary screen, cell-based, HEK293 M3R inducible RGS4, calcium flux. B-score at 10 µM. carbachol calcium flux Fluo4; hits give low values. 0.92% of 310,000 active;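 active = B-score of the integrated calcium signal more than 4 SD below the library mean, with starting fluorescence not abnormally high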;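 note: negative B-score means reduced calcium response which marks RGS4 activation or potentiation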
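Reagent: ECmax carbachol challenge; Test system: M3R-expressing HEK293 line, RGS4 induced by doxycycline; Schedule: overnight RGS4 induction, 30 min dye load 37 °C, 20 min compound RT; Detection: calcium dye Fluo4 fluorescence; Read-out: Agonist-evoked peak-minus-minimum fluorescence over baseline, integrated ratio, B score.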
MrgX1 antag – antagonists of human MrgX1 receptor, primary screen, HEK293 cells, Fluo-4 calcium flux; Mas-related G-protein coupled receptor member X1 (Homo sapiens), Q96LB2; BAM8-22 antagonism; hits give low values; B-score at 10 µM; 1.3% of 310,000 active;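 active = calcium-response B-score plate-corrected more than 3 library SD below zero, starting fluorescence within 5 deviations, no agonist response on first addition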;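 note: peak minus trough fluorescence over baseline after final BAM8-22 challenge near maximal dose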
* marks the source's active call; other numbers are inactive results. Rows were chosen to be rich in hits. Some 3.5% of all compounds tested hit in one or more screens of this group.

How did Clc1ncccc1-c1nnn(-c2ccccc2Br)n1 do in these assays?
RGS4 inh: inactive; MrgX1 agonist: inactive; MrgX1 allo act: inactive; RGS4 act: inactive; MrgX1 antag: inactive

How did CCCn1c(O)c(N=NC(=O)CNC(=O)c2ccncc2)c2ccccc21 do in these assays?
RGS4 inh: inactive; MrgX1 agonist: inactive; MrgX1 allo act: inactive; RGS4 act: inactive; MrgX1 antag: inactive

What do the screens show for `Cc1cc(/C=C2/C(=O)N(C)C(=S)N2C)ccc1N1CCCC1`?
RGS4 inh: inactive; MrgX1 agonist: inactive; MrgX1 allo act: 7.56*; RGS4 act: inactive; MrgX1 antag: inactive

What do the screens show for `COC(=O)CCCC1=CC2=C(c3ccccc3)C(=O)C(C)(OC(=O)C3CCCC3)C(=O)C2=CN1Cc1ccc(OC)cc1` (centres undefined)?
RGS4 inh: inactive; MrgX1 agonist: inactive; MrgX1 allo act: inactive; RGS4 act: inactive; MrgX1 antag: inactive

What do the screens show for `COc1ccc(Cl)cc1NC(=O)C1COc2ccccc2O1` (centres undefined)?
RGS4 inh: inactive; MrgX1 agonist: inactive; MrgX1 allo act: inactive; RGS4 act: inactive; MrgX1 antag: inactive

How did CCOc1ccc(N(C)c2ccc(/C=C3/SC(=S)NC3=O)cc2)cc1 do in these assays?
RGS4 inh: inactive; MrgX1 agonist: 35.2*; MrgX1 allo act: inactive; RGS4 act: inactive; MrgX1 antag: inactive

What do the screens show for `COC(=O)c1ccc(Oc2c(Cl)cccc2[N+](=O)[O-])cc1`?
RGS4 inh: inactive; MrgX1 agonist: inactive; MrgX1 allo act: 8.57*; RGS4 act: inactive; MrgX1 antag: inactive

Results for CCc1ccc(-n2cc(-c3ccc(F)cc3)[n+]3c2SCCC3)cc1 ?
RGS4 inh: inactive; MrgX1 agonist: inactive; MrgX1 allo act: inactive; RGS4 act: -7.29*; MrgX1 antag: inactive

What do the screens show for `O=[N+]([O-])c1nn(-c2ccc(Cl)cc2)n(O)c1=NCc1ccccc1`?
RGS4 inh: inactive; MrgX1 agonist: inactive; MrgX1 allo act: inactive; RGS4 act: inactive; MrgX1 antag: inactive

What do the screens show for `COc1cc(OC)cc(C(=O)NC2CC3CCC(C2)N3Cc2ccco2)c1` (centres undefined)?
RGS4 inh: inactive; RGS4 act: inactive

How did O=C(COc1ccccc1)N1CCN(c2nnc(-c3ccccc3)c3ccccc23)CC1 do in these assays?
RGS4 inh: inactive; MrgX1 agonist: inactive; MrgX1 allo act: inactive; RGS4 act: inactive; MrgX1 antag: inactive

Results for O=C(/C=C\c1ccccc1)Nc1nccs1 ?
RGS4 inh: inactive; MrgX1 agonist: inactive; MrgX1 allo act: inactive; RGS4 act: inactive; MrgX1 antag: inactive

Results for CNC(=O)/C(C#N)=C/c1ccc(-c2ccc(OC)cc2[N+](=O)[O-])o1 ?
RGS4 inh: inactive; MrgX1 agonist: inactive; MrgX1 allo act: inactive; RGS4 act: inactive; MrgX1 antag: -5.25*

How did COc1ccc(-c2csc3ncnc(N4CCN(S(=O)(=O)c5ccc(C)cc5)CC4)c23)cc1 do in these assays?
RGS4 inh: inactive; MrgX1 agonist: inactive; MrgX1 allo act: inactive; RGS4 act: -7.51*; MrgX1 antag: inactive

What do the screens show for `O=C(CCCN1C(=O)c2ccccc2C1=O)Oc1ccc(F)cc1`?
RGS4 inh: inactive; MrgX1 agonist: inactive; MrgX1 allo act: inactive; RGS4 act: inactive; MrgX1 antag: inactive

Results for CCOc1cc(/C=C2/NC(=O)N(CC(=O)Nc3cccc(C)c3)C2=O)ccc1OC ?
RGS4 inh: inactive; MrgX1 agonist: inactive; MrgX1 allo act: inactive; RGS4 act: inactive; MrgX1 antag: -7.06*

How did Cc1ccc(S(=O)(=O)N2CCC(=O)N(C(COCc3ccc(C(F)(F)F)cc3)Cc3ccccc3)CC2)cc1 (centres undefined) do in these assays?
RGS4 inh: inactive; MrgX1 agonist: inactive; MrgX1 allo act: inactive; RGS4 act: -7.3*; MrgX1 antag: inactive

What do the screens show for `CCOC(=O)CC1C(=O)NCCN1c1nc2ccc(C)cn2c(=O)c1/C=C1\SC(=S)N(C(C)CC)C1=O` (centres undefined)?
RGS4 inh: inactive; MrgX1 agonist: 108*; MrgX1 allo act: inactive; RGS4 act: inactive; MrgX1 antag: inactive

How did O=C(/C=C/c1ccc(O)c(O)c1)NC(=O)c1ccccc1O do in these assays?
RGS4 inh: inactive; MrgX1 agonist: inactive; MrgX1 allo act: inactive; RGS4 act: inactive; MrgX1 antag: -7.75*

What do the screens show for `O=C(CSCc1cnn(-c2ccccc2)c1-n1cccc1)NCc1ccc2c(c1)OCO2`?
RGS4 inh: inactive; RGS4 act: -7.31*

How did COc1cc(/C=C2/SC(=S)N(c3c(C)n(C)n(-c4ccccc4)c3=O)C2=O)ccc1O do in these assays?
RGS4 inh: inactive; MrgX1 agonist: 35.7*; MrgX1 allo act: inactive; RGS4 act: inactive; MrgX1 antag: inactive

What do the screens show for `O=C(c1ccc(F)cc1)N1CCCN(c2nc(-c3ccccc3)ns2)CC1`?
RGS4 inh: inactive; MrgX1 agonist: inactive; MrgX1 allo act: inactive; RGS4 act: inactive; MrgX1 antag: inactive

Results for CC1(c2ccc(OC(F)F)cc2)NC(=O)N(CC(=O)Nc2ccc(OC(F)F)cc2)C1=O (centres undefined) ?
RGS4 inh: inactive; MrgX1 agonist: inactive; MrgX1 allo act: inactive; RGS4 act: inactive; MrgX1 antag: -12.4*

Results for N#C/C(=C\c1ccc(N2CCOCC2)o1)C(=O)Nc1ccc(O)cc1 ?
RGS4 inh: inactive; MrgX1 agonist: inactive; MrgX1 allo act: inactive; RGS4 act: inactive; MrgX1 antag: inactive

How did Cn1cccc1C(=O)/C(C#N)=C/c1ccc(F)cc1 do in these assays?
RGS4 inh: inactive; MrgX1 agonist: 35.1*; MrgX1 allo act: inactive; RGS4 act: inactive; MrgX1 antag: inactive

What do the screens show for `Cc1ccc(NS(=O)(=O)c2cc([N+](=O)[O-])ccc2N/N=C/c2sc(N3CCOCC3)nc2-c2ccccc2)c(C)c1`?
RGS4 inh: inactive; MrgX1 agonist: inactive; MrgX1 allo act: inactive; RGS4 act: inactive; MrgX1 antag: -9.43*

How did CCN(CC)C(=O)c1c2c(nc3ccccc13)-c1ccccc1CC2 do in these assays?
RGS4 inh: inactive; MrgX1 agonist: inactive; MrgX1 allo act: inactive; RGS4 act: -7.02*; MrgX1 antag: inactive

What do the screens show for `Cc1c(-n2cc(C(=O)c3cc(Cl)ccc3O)cc(C#N)c2=O)c(=O)n(-c2ccccc2)n1C`?
RGS4 inh: inactive; MrgX1 agonist: inactive; MrgX1 allo act: 7.82*; RGS4 act: inactive; MrgX1 antag: inactive

Results for O=C1CC(Cc2ccccc2)C(=O)N1CCc1ccc2c(c1)OCO2 (centres undefined) ?
RGS4 inh: inactive; MrgX1 agonist: inactive; MrgX1 allo act: inactive; RGS4 act: inactive; MrgX1 antag: inactive
